Results taken from ChEMBL document CHEMBL4145485, “Design, synthesis, biological evaluation and docking studies of new 3-(4,5-dihydro-1H-pyrazol/isoxazol-5-yl)-2-phenyl-1H-indole derivatives as potent antioxidants and 15-lipoxygenase inhibitors” (Eur J Med Chem, 2018).
In brackets after ≈: the same amount, converted by molar mass.

Assays:
[1] = Inhibition of soybean 15-LOX using arachidonic acid or linoleic acid as substrate preincubated with enzyme followed by substrate addition up to 5 mins by chromogenic method; set-up: species or system Glycine max
How it was run: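 Kit-based assay: soybean LOX pre-mixed with test compound ([…], in DMSO), started with arachidonic or linoleic acid, shaken at least 5 min. Chromogen added to stop and develop, absorbance at 490–500 nm. Quercetin as positive control, DMSO as 100% activity, buffer as blank. IC50 from non-linear dose-response of % inhibition.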

[2] = Antioxidant activity assessed as superoxide dismutase-like activity by measuring inhibition of xanthine oxidase-induced superoxide anion level measured ever 30 secs for 5 mins by NBT reduction assay; format: functional
How it was run: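 Kit-based assay at room temperature in cuvettes: reaction buffer, xanthine and NBT, then test compound ([…]), then xanthine oxidase. A550 read every 30 s from 30 s to 5 min 30 s. Rate per minute compared with a negative control gives % inhibition. IC50 from non-linear dose-response, mean ± SEM of three. Ascorbic acid as reference.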

[3] = Antioxidant activity in PBS buffer assessed as NO scavenging activity after 90 mins in presence of sodium nitroprusside by Griess assay; format: functional
How it was run: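 Test compound at […] mixed 1:1 with 10 mM sodium nitroprusside in PBS pH 7.4, held 90 min at room temperature. Equal volume of Griess reagent (1% sulphanilamide, 0.1% naphthyl ethylene diamine in 2.5% […]) added, absorbance at 546 nm. Ascorbic acid as positive control, DMSO as blank. IC50 by linear regression, mg/mL, mean ± SD of three.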

[4] = Antioxidant activity assessed as inhibition of DPPH radical formation after 30 mins; format: functional
How it was run: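 Test compound at […] mixed 1:1 with […], kept dark at room temperature 30 min, absorbance read at 517 nm. Ascorbic acid as positive control, DMSO as blank. % scavenging taken against a no-compound control. IC50 by linear regression of the dose-response, in mg/mL, mean ± SD of three replicates.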

[5] = Potency index, ratio of ascorbic acid IC50 to compound IC50 for antioxidant activity assessed as inhibition of DPPH radical; format: functional
[6] = system: Glycine max; experiment: Potency index, ratio of quercetin IC50 to compound IC50 for inhibition of soybean 15-LOX
[7] = Potency index, ratio of ascorbic acid IC50 to compound IC50 for antioxidant activity in PBS buffer assessed as NO scavenging activity; format: functional
[8] = Potency index, ratio of ascorbic acid IC50 to compound IC50 for antioxidant activity assessed as superoxide dismutase-like activity by measuring inhibition of xanthine oxidase-induced superoxide anion level; format: functional

Row | SMILES | IC50 [1] [µM] | IC50 [2] [µM] | IC50 [3] [µg/mL] | IC50 [4] [µg/mL] | Ratio IC50 [6] | Ratio IC50 [5] | Ratio IC50 [7] | Ratio IC50 [8]
1 | O=c1c(O)c(-c2ccc(O)c(O)c2)oc2cc(O)cc(O)c12 [QUERCETIN] | 6.87 | – | – | – | – | – | – | –
2 | c1ccc(-c2[nH]c3ccccc3c2C2CC(c3cccnc3)=NO2)cc1 (configuration not stated) | 6.71 | 3.54 | 116.7 | 60.7 (≈ 179 µM) | – | – | – | –
3 | c1ccc(-c2[nH]c3ccccc3c2C2CC(c3cccs3)=NO2)cc1 (configuration not stated) | 7.51 | 4.26 | 233.4 | 117.5 (≈ 341 µM) | – | – | – | –
4 | c1ccc(-c2[nH]c3ccccc3c2C2CC(c3cccs3)=NN2)cc1 (configuration not stated) | 9.41 | 6.51 | 24.04 | 18.3 (≈ 53.3 µM) | – | – | – | –
5 | O=C(c1ccccc1)N1N=C(c2ccncc2)CC1c1c(-c2ccccc2)[nH]c2ccccc12 (configuration not stated) | 5.14 | 4.27 | 52.54 | 107.32 (≈ 243 µM) | – | – | – | –
6 | O=C1O[C@H]([C@@H](O)CO)C(O)=C1O [ASCORBIC ACID] | – | 3.54 | 24.5 | 23.4 (≈ 133 µM) | – | – | – | –
7 | O=C(c1ccccc1)N1N=C(c2cccnc2)CC1c1c(-c2ccccc2)[nH]c2ccccc12 (configuration not stated) | 7.23 | 4.62 | 50.33 | 48.21 (≈ 109 µM) | – | – | – | –
8 | CN1N=C(c2ccncc2)CC1c1c(-c2ccccc2)[nH]c2ccccc12 (configuration not stated) | 9.32 | 5.41 | 37.1 | 33.1 (≈ 93.9 µM) | – | – | – | –
9 | CC(=O)N1N=C(c2ccncc2)CC1c1c(-c2ccccc2)[nH]c2ccccc12 (configuration not stated) | 8.74 | 5.47 | 29.14 | 98.54 (≈ 259 µM) | – | – | – | –

Further lines, with some results ahead:

Row | IC50 [1] [µM] | IC50 [2] [µM] | IC50 [3] [µg/mL] | IC50 [4] [µg/mL] | Ratio IC50 [6] | SMILES | Ratio IC50 [5] | Ratio IC50 [7] | Ratio IC50 [8]
10 | 4.89 | 1.87 | 70.5 | 59.94 (≈ 177 µM) | – | c1ccc(-c2[nH]c3ccccc3c2C2CC(c3ccncc3)=NO2)cc1 (configuration not stated) | – | – | –
11 | 4.56 | 2.57 | 29.8 | 37.97 (≈ 99.8 µM) | – | CC(=O)N1N=C(c2cccnc2)CC1c1c(-c2ccccc2)[nH]c2ccccc12 (configuration not stated) | – | – | –
12 | 6.54 | 3.24 | 20.99 | 15.83 (≈ 46.8 µM) | – | c1ccc(-c2[nH]c3ccccc3c2C2CC(c3ccncc3)=NN2)cc1 (configuration not stated) | – | – | –
13 | 3.84 | 1.78 | 35.01 | 13.61 (≈ 40.2 µM) | 1.8 | c1ccc(-c2[nH]c3ccccc3c2C2CC(c3cccnc3)=NN2)cc1 (configuration not stated) | 1.7 | 0.7 | 2
